Experiments:
MS2 coat protein [1] = assay: apparent Kd, MS2 coat protein; higher = weaker binding; RNA-MaP array
In short: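 Designs measured on fewer than 10 clusters were excluded from the data. The rest were RNAs transcribed from sequenced DNA templates on an Illumina sequencing chip and incubated at room temperature, with or without input ligand, with fluorescently labeled MS2 coat protein at 1.5 nM to 3 μM for 0.8–1.5 h at the lowest to 10–20 min at the highest concentrations. Apparent Kd is the median of the per-cluster binding-curve fits.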

MS2 coat protein [2] = assay: apparent Kd, MS2 coat protein; higher = weaker binding; RNA-MaP array; FMN 200 µM where present
In short: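 The apparent Kd is the median of filtered binding-curve fits, one per cluster, to green signal normalised to red-channel RNA signal and control-cluster median Fmax. The clusters were on Illumina sequencing chips, and stalled E. coli RNA polymerase had transcribed the designs on them. Titration used SNAP-549-labelled MS2 coat protein from 0.7 or 1.5 nM, doubling to 3 µM, without and then with constant ligand, in 100 mM Tris-HCl pH 7.5, 80 mM KCl, 4 mM MgCl2, BSA, DTT, yeast tRNA and Tween-20.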

[3] = designed as: ON switch for flavin mononucleotide, no ligand
[4] = ligand present: flavin mononucleotide, designed as: ON switch for flavin mononucleotide
[5] = designed as: OFF switch for tryptophan, no ligand
[6] = ligand present: tryptophan, designed as: OFF switch for tryptophan
[7] = designed as: OFF switch for flavin mononucleotide, no ligand
[8] = ligand present: flavin mononucleotide, designed as: OFF switch for flavin mononucleotide
[9] = ligand present: theophylline, designed as: ON switch for theophylline

For “CAGGCUUUCAAGAAGGACCUGGUAACAUCAGUGGUAGGAUAUUGGUUAAGCUUGGCUUGACAUGAGGAUCACCCAUGUGGCGUA”, which “apparent Kd” value (MS2 coat protein [1]; [3]) is on record?
The value was 0.0474 µM.

What about the “apparent Kd” value (MS2 coat protein [1]; [4]) of the same sequence?
The value was 0.0115 µM.

“AAUCUGAUUGCGGCCGCCACUAAUUUUCCAUGAGUAUUGCAAUUACAUGAGGAUCACCCAUGUCAUAGGACCGGGCAUGACAUCU” was tested. Which “apparent Kd” value (MS2 coat protein [1]; designed as: ON switch for tryptophan, no ligand) did it give?
Its value is 0.303 µM.

What about the “apparent Kd” value (MS2 coat protein [1]; ligand present: tryptophan, designed as: ON switch for tryptophan) of the same sequence?
The value was 0.24 µM.

“AUAAAAGCCACAUGAGGAUCACCCAUGUAGCAGGAAGCCAGCAAGGAUAUCGCAACAGGAGGGAUCGAGAAGGAGCGUAACUAA” was tested. Which “apparent Kd” value (MS2 coat protein [1]; [3]) did it give?
Its value is 0.0237 µM.

And the “apparent Kd” value (MS2 coat protein [1]; [4])?
The value was 0.0182 µM.

Which results are given for “GGUCAGCAGUCGGCCGCCACUAGUAUACAUGAGGAUCACCCAUGUCCCUUGCGCCUCACCGAUUUUAGGACCGGGACACUGCCUG”?
apparent Kd (MS2 coat protein [1]; [5]): 0.0328 µM; apparent Kd (MS2 coat protein [1]; [6]): 0.0293 µM

For “UAGUACCAAGUGAGGAUAUCUAAAGUCUAUGAAAGAGAGAAGGCACAUGAGGAUCACCCAUGUAACUAGGUGGG”, which “apparent Kd” value (MS2 coat protein [1]; [7]) is on record?
Its value is 0.152 µM.

What about the “apparent Kd” value (MS2 coat protein [1]; [8]) of the same sequence?
The value was 0.162 µM.

With “UGCGUGGGAAAGAAGGCGUCCGAAUUGUGGCCACGAGGAUAUUUCCGGCGCACAUGAGGAUCACCCAUGUUCAGCUGGUAGCGU” as the sequence, how does the “apparent Kd” value (MS2 coat protein [1]; [3]) read?
The value was 0.0325 µM.

And the “apparent Kd” value (MS2 coat protein [1]; [4])?
Its value is 0.0221 µM.

For “CGAUAUGAGGUCGAUACCAGCAGCUUCAAGCACAUGAGGAUCACCCAUGUCCAUUUUACUUGCCCUUGGCAGCGACUUUGGAAAC”, which “apparent Kd” value (MS2 coat protein [1]; designed as: ON switch for theophylline, no ligand) is on record?
Its value is 0.0394 µM.

And the “apparent Kd” value (MS2 coat protein [1]; [9])?
The value was 0.0138 µM.

“AACGCGCAAGAGAAGGGACGGGAGAUUCCGUGGGCUCUGAUCCUACAUGAGGAUCACCCAUGUAGUCAGGAUAUCUGGAGACGC” was tested. Which “apparent Kd” value (MS2 coat protein [1]; [7]) did it give?
The value was 0.106 µM.

And the “apparent Kd” value (MS2 coat protein [1]; [8])?
The value was 0.124 µM.

How did the “apparent Kd” value (MS2 coat protein [1]; [9]) turn out when “GUAACACAUGAGGAUCACCCAUGUUCCGAUACCAGUAUUGAAGAUUACCCUUGGCAGCGGGUAGGUCGGAGUGGACGGCCCGAGC” was run?
The value was 0.0261 µM.

For “ACCGGAAAAGGAUAUCGAAUUAGCAACAUGAGGAUCACCCAUGUCUGUCGCUCGUGUAUUCGAGAAGGUUUCGCCC”, which “apparent Kd” value (MS2 coat protein [1]; [7]) is on record?
Its value is 0.00496 µM.

What about the “apparent Kd” value (MS2 coat protein [1]; [8]) of the same sequence?
Its value is 0.00534 µM.

“UAGAUAAGAAUCAAGGAUAUGAAAAGGCACACAUGAGGAUCACCCAUGUCAAGCACAAAAUGACGUCAGAAGGUGAUAAGCAGCAA” was tested. Which “apparent Kd” value (MS2 coat protein [1]; [3]) did it give?
The value was 0.0576 µM.

And the “apparent Kd” value (MS2 coat protein [1]; [4])?
The value was 0.035 µM.

With “UACUGUCUAACGGCCGCCACUCAGUCUCGGUUGAUUAUCUUAAGUGACAUGAGGAUCACCCAUGUGAGGACCGGGUUGUGCAUAA” as the sequence, how does the “apparent Kd” value (MS2 coat protein [1]; [5]) read?
The value was 0.076 µM.

What about the “apparent Kd” value (MS2 coat protein [1]; [6]) of the same sequence?
The value was 0.136 µM.

Which results are given for “AAAAUACAUGAGGAUCACCCAUGUGCUUUCUAUUCAGGAUAUGGUGGUACAGUGGACAUACCAGAAGGGAAUGAAA”?
apparent Kd (MS2 coat protein [1]; [3]): 0.0111 µM; apparent Kd (MS2 coat protein [1]; [4]): 0.00834 µM

Which “apparent Kd” value (MS2 coat protein [2]; [7]) does the source give for “UGUCGGAGCAGAGGAUAUUACAUGAGGAUCACCCAUGUAUGAACCAAUAGCUGGAAACGGCAAUGUAAGAAGGCUGCUCCGACA” here?
The value was 0.0131 µM.

What about the “apparent Kd” value (MS2 coat protein [2]; [8]) of the same sequence?
Its value is 0.171 µM.

With “CCGGAAACGGGUAGCUGUACAUGAGGAUCACCCAUGUGAUCAUAGGAUAUGGAUCCUAAUUGGAUCCAGAAGGAUGUCAGCUAC” as the sequence, how does the “apparent Kd” value (MS2 coat protein [2]; [3]) read?
The value was 0.163 µM.

What about the “apparent Kd” value (MS2 coat protein [2]; [4]) of the same sequence?
The value was 0.58 µM.

With “UUAAUAAUACAAGGAUAUCUAUUGUUCUUAAGACAUACAUGAGGAUCACCCAUGUUAAUAUAUAUAGAGAAGGUGUAUUUUCAG” as the sequence, how does the “apparent Kd” value (MS2 coat protein [2]; [3]) read?
Its value is 0.0272 µM.

And the “apparent Kd” value (MS2 coat protein [2]; [4])?
Its value is 0.02 µM.

Which results are given for “CAUACACAUGAGGAUCACCCAUGUGAGGAUAUGCGUACGUUGUCCGUAGGCGACGUGCGCAGAAGGCGCGAGGU”?
apparent Kd (MS2 coat protein [2]; [7]): 0.0377 µM; apparent Kd (MS2 coat protein [2]; [8]): 0.0359 µM

For “AGACGGAGCUGAGGAUAUUACAUGAGGAUCACCCAUGUAAGUCUCCAGGAAACUGGAGACAAAUGUAAGAAGGCAGCUCCGUCA”, which “apparent Kd” value (MS2 coat protein [2]; [7]) is on record?
The value was 0.0193 µM.

What about the “apparent Kd” value (MS2 coat protein [2]; [8]) of the same sequence?
The value was 0.0295 µM.

“UUACUCAUGUAAGGAUAUGCAGCCGUGUCGGCUGCAGAAGGUACUAUAAUACAUGAGGAUCACCCAUGUCUAUAAAAUAAAGAC” was tested. Which “apparent Kd” value (MS2 coat protein [2]; [3]) did it give?
The value was 0.048 µM.

And the “apparent Kd” value (MS2 coat protein [2]; [4])?
The value was 0.0268 µM.

With “UUAGAUAGGUCAGGAUAUCGAUUAUUGUAUAGUAUGAUUUACAUGAGGAUCACCCAUGUUAAAUACGAGAAGGGACGUUAGAUU” as the sequence, how does the “apparent Kd” value (MS2 coat protein [2]; [7]) read?
Its value is 0.0265 µM.

What about the “apparent Kd” value (MS2 coat protein [2]; [8]) of the same sequence?
Its value is 0.019 µM.

With “GACUGCCGAGGAUAUACAUGAGGAUCACCCAUGUGCUUCAGCAUCGAAAGAUGCAUGGGUAGAAGGCGGUAGUC” as the sequence, how does the “apparent Kd” value (MS2 coat protein [2]; [7]) read?
The value was 0.0274 µM.

What about the “apparent Kd” value (MS2 coat protein [2]; [8]) of the same sequence?
Its value is 0.072 µM.

How did the “apparent Kd” value (MS2 coat protein [2]; [7]) turn out when “GAAUAGGCAGGAUAUACAUGAGGAUCACCCAUGUGCUUGCGCUAGGCACGUGAACAACGUAGAAGGGCCUAGAC” was run?
Its value is 0.014 µM.

What about the “apparent Kd” value (MS2 coat protein [2]; [8]) of the same sequence?
The value was 0.0228 µM.

What does the source list for “CCUUUGAAGAUCCUAAAUUUCGACAUGAGGAUCACCCAUGUGCAGGAUAUCGUGCCAGUGAUGUGCGAGAAGGGCAGUCUCUGC”?
apparent Kd (MS2 coat protein [2]; [7]): 0.0646 µM; apparent Kd (MS2 coat protein [2]; [8]): 0.0739 µM
